Assay outcomes: PubChem, several laboratories
APJ agonist – activates the human apelin receptor APJ; 330,000 compounds, 0.11% hits; activation, % at 20 µM; CHO-K1 APJ PathHunter beta-arrestin, luminescence; 0% DMSO wells, 100% apelin;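 active = activation more than six SD over the plate average, tested at 20 µM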
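Assay system – PathHunter CHO-K1 APJ (AGTRL-1) beta-arrestin reporter cells · Compound – one dose, 20 µM compound, 1% DMSO · Timing – compound 90 min 25 °C, reagent 1 h · Measured by – luminescence from split beta-galactosidase complementation, Galacton Star/Emerald II substrate · Measure – beta-arrestin recruitment to APJ as agonist activity, luminescent signal · Benchmarks – DMSO vs Apelin-13 10 nM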
CXCR6 inh – inhibitors of human CXCR6 receptor. 360,000 compounds, 0.36% hits. CHO-K1 PathHunter CXCR6 beta-arrestin, luminescence. inhibition, % at 20 µM. O00574; in the data active = inhibition above about 34%, passing the limit was not always enough;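 note: antagonist mode with CXCL16 agonist at 10 nM final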
APJ antagonist – blocks the human apelin receptor APJ; P35414; 330,000 compounds, 0.32% hits; CHO-K1 APJ beta-arrestin complementation, luminescence; inhibition, % at 20 µM;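 active = inhibition above about 40% at 20 µM, limit read from the data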;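 note: cells challenged with 10 nM apelin-13 agonist together with compound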
B2AR ag – activates human beta-2 adrenergic receptor causing internalization; P07550; 340,000 compounds, 0.43% hits; response, % (no concentration beside the values); Am2.2-beta2AR cells, FAP receptor internalization, flow cytometry;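 active = response above a set limit, near 3 SD of response in nonfluorescent compounds, cut at about 42% in these data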
Target sequence (P07550 whole entry, looked up): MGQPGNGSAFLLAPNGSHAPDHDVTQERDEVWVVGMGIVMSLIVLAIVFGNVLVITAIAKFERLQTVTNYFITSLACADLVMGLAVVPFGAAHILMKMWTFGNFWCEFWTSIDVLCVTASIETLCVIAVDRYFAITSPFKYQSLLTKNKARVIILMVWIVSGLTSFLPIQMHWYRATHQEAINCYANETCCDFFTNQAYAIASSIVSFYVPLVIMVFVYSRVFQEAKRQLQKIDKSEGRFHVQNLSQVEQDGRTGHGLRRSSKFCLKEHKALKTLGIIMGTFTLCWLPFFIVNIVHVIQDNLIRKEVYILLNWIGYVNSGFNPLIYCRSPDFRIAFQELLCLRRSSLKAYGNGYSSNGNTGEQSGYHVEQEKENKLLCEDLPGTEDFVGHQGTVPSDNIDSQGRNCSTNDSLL
EBI2 antag – EBI2 (human) antagonism; P32249; EBI2 beta-arrestin recruitment, luminescence, 7a,25-OHC stimulated; inhibition, % at 5 µM; 360,000 compounds, 0.81% hits; AID 651636; in the data active = inhibition above about 38%;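 note: enzyme fragment complementation signal reports receptor beta-arrestin coupling in cells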
CCR6 antag – CCR6 (human) receptor antagonism | AID 493098 | P51684 | 340,000 compounds, 0.49% hits | CHO-K1 CCR6 PathHunter beta-arrestin, luminescence, CCL20-stimulated | inhibition, % at 20 µM;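 active = compounds whose inhibition of the agonist-driven luminescence signal at 20 µM reaches about 50%, limit read from the data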;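 note: cells stimulated with CCL20 at 14 nM final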
A number is an active result; n = inactive; x = no result given. A selection: hits, their analogues and other compounds. The true share with any hit is near 1.8%.

SMILES | APJ agonist | CXCR6 inh | APJ antagonist | B2AR ag | EBI2 antag | CCR6 antag
O=C1C(Cl)=C(Nc2ccc(O)cc2)C(=O)c2ccccc21 | n | n | n | 73.2 | n | n
N=C1/C(=C\c2ccc(-c3ccc(C(=O)O)cc3)o2)C(=O)N=C2SC=C(c3ccccc3)N12 | x | n | x | n | n | 53
COc1ccc(C(=O)COc2ccc3ccc(=O)oc3c2)c(OC)c1 | n | n | n | 51 | n | n
Cc1ccc(-c2csc(NC(=O)C3CSC4(C)CCC(=O)N34)n2)cc1 (configuration not stated) | n | n | n | n | n | n
O=S(=O)(O)c1cccc2c(N=Nc3ccc(O)c4ncccc34)cccc12 | x | 36.8 | x | n | n | x
Nc1ccc2c(c1)C(=O)C(=O)c1ccccc1-2 | n | n | n | 80.5 | n | 71.1
CCOC(=O)CCS(=O)(=O)c1nc(-c2ccccc2)cc(C(F)(F)F)n1 | n | n | n | 60 | n | n
CCOC(=O)C1CCCN(C(=O)Cn2sc3nc(C)cc(C)c3c2=O)C1 (configuration not stated) | n | n | n | n | n | 67.0
Cc1ccc(Cn2cc(CN3CC(N4CCSCC4)CS3(=O)=O)nn2)cc1 (configuration not stated) | x | n | x | x | n | x
CCCCN(C(=O)c1ccc(-n2nc(C)cc2C)cc1)c1c(N)n(CCC)c(=O)[nH]c1=O | n | n | n | n | n | n
CC(=O)OCCNc1cc(SCc2ccco2)c2nonc2c1[N+](=O)[O-] | x | 49.7 | x | n | n | 75.3
CC1(C)C2CC[C@]3(C)C(CC=C4[C@@H]5C[C@@](C)(CO)[C@@H]6C[C@@]5(CC[C@]43C)C(=O)O6)[C@@]2(C)CC[C@@H]1O (some centres not stated) | n | x | n | x | x | 56
CCCn1nc([N+](=O)[O-])c(C(C#N)c2nc3ccccc3o2)c(Cl)c1=O (configuration not stated) | n | n | n | n | n | n
Cc1ccc(-n2c(=O)c3ccc(C(=O)NCc4ccco4)cc3n(Cc3ccccc3C#N)c2=O)cc1 | n | n | 86 | n | n | n
CCCCCCCCCCCCCCC[C@@H](O)[C@@H](N)CO | x | n | x | n | n | 67.5
O=C(CSC1=Nc2ccccc2C2CC=NN12)Nc1ccc2c(c1)OCO2 (configuration not stated) | x | n | x | n | n | 54
CCCCNc1c(-c2ccc(SC(C)CC)c(OC)c2)nc2ccc(Cl)cn12 (configuration not stated) | n | n | n | 52.0 | n | n
CNC(=O)c1ccc(Nc2nnc(-c3ccc(O)cc3)c3ccccc23)cc1 | n | n | n | n | n | n
CCCCOc1ccc(/C=C/C(=O)OCC(=O)N2CC(=O)Nc3ccccc32)cc1OCC | n | n | n | 44.4 | n | n
O=[N+]([O-])c1c(Nc2ccccc2O)cc(Cl)c2nonc12 | n | 107 | 93 | 105 | 61 | 106
COc1ccc(C)c2sc(N(CCCN(C)C)C(=O)c3ccc(S(=O)(=O)N4CCc5ccccc5C4)cc3)nc12 | x | n | x | 51 | n | n
O=C(Cn1nc(C(F)F)cc1C(F)F)NNC(=S)Nc1ccc([N+](=O)[O-])cc1 | n | n | 49 | n | n | n
CCN(CC)c1ccc(C(=C2C=CC(=[N+](CC)CC)C=C2)c2ccccc2)cc1 | x | 102.8 | x | 59.3 | n | 116.7
O=C1/C(=C\c2cccc([N+](=O)[O-])c2O)SC(=S)N1Cc1ccccc1 | x | 45.8 | x | n | n | 64.3
COc1ccc(CS(=O)(=O)/C(Cl)=C(/Cl)C(=O)Nc2ccc(OC)nc2)cc1 | n | n | n | 48 | 72 | n
SMILES | APJ agonist | CXCR6 inh | APJ antagonist | B2AR ag | EBI2 antag | CCR6 antag
CCn1c(SCC(=O)Nc2ccc(OC)cc2)nnc1-c1ccco1 | n | n | n | n | n | n
COc1ccc(CN(C)C(=O)/C=C/[C@H]2O[C@@H](n3cnc4c(N)ncnc43)[C@H](O)[C@@H]2O)cc1OC | x | n | x | x | n | x
O=C(Cc1cccc(NC(=O)C2CCCN(C(=O)CCc3ccccc3)C2)c1)Nc1ccc(C(=O)N2CCCCC2)cc1 (configuration not stated) | x | n | x | n | n | n
N#Cc1cc(C#N)c(SCC(=O)N2CC(=O)Nc3ccccc32)nc1N | n | n | n | n | n | n
COC(=O)[C@]12CCCCC=C1N(Cc1ccc3c(c1)OCO3)C(=O)[C@H](CC(=O)NCCCCc1ccccc1)C2 | x | x | x | x | n | x
Cc1cc(S(=O)(=O)Nc2nc(CN3CCOCC3)nc3sc4c(c23)CCC4)ccc1F | n | n | n | n | n | n
Cc1cc(C)c(OCC(=O)OCC(=O)NNC(=O)c2ccccc2F)c(C)c1 | n | n | n | n | n | n
COc1ccc(CN2C[C@@H](CO)O[C@@H](n3cnc4c(NCc5ccco5)ncnc43)C2)cc1 | x | n | x | x | n | x
Cc1cc(C)nc(N/N=C/c2ccccc2OCc2ccc([N+](=O)[O-])cc2)n1 | n | n | n | 97 | n | n
COc1cc(N=Nc2cccc(S(N)(=O)=O)c2)c2ccccc2c1N | x | n | x | n | n | 67
COc1ccc(NS(=O)(=O)c2ccc(N3CCOCC3)c(NC(=O)C(C)C)c2)cc1 | n | n | n | n | n | n
COCCN=c1scc(-c2cccs2)n1/N=C(\C)c1ccco1 | n | n | n | n | n | n
CC1(C(=O)NS(=O)(=O)C2CC2)CCN(C(=O)c2ccc(F)cc2Cl)C1 (configuration not stated) | x | n | x | x | n | x
O=C(O)c1cccc2c1/C(=N/Nc1ccc([N+](=O)[O-])cc1[N+](=O)[O-])c1ccccc1-2 | n | n | n | n | n | 53
CCOC(=O)c1ccc(NC(=O)c2nc[nH]c2C(=O)NC[C@@H](C)O)cc1 | x | n | x | x | n | x
O=C(c1cccnc1)N1CCC2CC1c1c(Cl)cccc12 (configuration not stated) | x | n | x | x | n | x
CCCCNC(=O)CN(Cc1ccco1)S(=O)(=O)c1ccc(C(C)=O)cc1 | n | n | n | n | n | n
N#Cc1ccccc1Cn1cc(/C=C/[N+](=O)[O-])c2ccccc21 | n | n | n | 95 | n | 55
COc1ccc(C=NNC(=O)CCCCC(=O)NN=Cc2ccc(OC)cc2)cc1 | x | n | x | n | n | n
O=C1/C(=C\c2ccc(O)cc2)SC(=S)N1c1cccnc1 | n | 49.4 | 56.9 | n | n | 64.1
O=C(/C=C/c1ccc2c(c1)OCO2)NCCSCc1c(Cl)cccc1Cl | n | n | n | 76.9 | n | n
Cc1cc(O)ccc1C1(c2ccc(O)cc2C)OC(=O)c2ccccc21 | n | n | n | n | n | n
O=S1(=O)CC(N2CCCC2)CN1Cc1cn(Cc2cccc(Cl)c2)nn1 (configuration not stated) | x | n | x | x | n | x
COc1ccc(C(O)CNc2ccc(C)cc2)cc1 (configuration not stated) | n | n | n | n | 66 | n
O=C(Nc1ccccc1)Nc1ncc(C(F)(F)F)cc1Cl | x | n | x | x | n | x
Cc1ccc(C(=O)C2C(=O)C3CCC2C3)cc1 (configuration not stated) | x | n | x | x | n | x
O=C(O)/C=C/C(=O)c1ccc2c(c1)CCc1ccccc1-2 | n | n | n | 95.8 | n | n
CCC(=O)N(c1nnc(SCC(=O)Nc2ccccc2Cl)s1)C1CC1 | n | n | n | n | n | n
